Experimental data reported in paper PMC2741613 (Journal of the American Chemical Society, 2009).

Key:
[1] = molecular target: T1, SHP2 (Homo sapiens, UniProt Q06124); experiment: PTP activity assay with pNPP, SHP2; type: biochemical
T1 sequence (Q06124 1-593): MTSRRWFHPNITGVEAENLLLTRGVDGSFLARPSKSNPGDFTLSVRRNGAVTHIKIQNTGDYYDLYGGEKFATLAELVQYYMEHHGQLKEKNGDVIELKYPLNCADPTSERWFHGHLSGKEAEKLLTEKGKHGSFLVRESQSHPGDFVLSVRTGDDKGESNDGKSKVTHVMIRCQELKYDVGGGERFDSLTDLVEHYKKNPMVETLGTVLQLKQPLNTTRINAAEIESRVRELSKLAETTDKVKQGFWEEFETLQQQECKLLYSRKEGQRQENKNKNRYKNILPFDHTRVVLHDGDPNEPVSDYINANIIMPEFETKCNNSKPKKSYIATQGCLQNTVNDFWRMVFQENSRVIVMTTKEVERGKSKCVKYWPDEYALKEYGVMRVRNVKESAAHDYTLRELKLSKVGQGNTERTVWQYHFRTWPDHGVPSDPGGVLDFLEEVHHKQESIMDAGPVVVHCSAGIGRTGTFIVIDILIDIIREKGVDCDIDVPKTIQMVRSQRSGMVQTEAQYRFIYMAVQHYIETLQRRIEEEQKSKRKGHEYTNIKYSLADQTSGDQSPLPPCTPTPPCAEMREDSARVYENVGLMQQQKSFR
Procedure, shortened: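 Reactions started by adding enzyme to mixtures with various pNPP and test-compound concentrations. Rates were fitted with an enzyme-kinetics model for Ki.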

[2] = molecular target: T2, Lyp (Homo sapiens, UniProt Q9Y2R2); experiment: PTP activity assay with pNPP, Lyp; type: biochemical
T2 sequence (Q9Y2R2 1-807): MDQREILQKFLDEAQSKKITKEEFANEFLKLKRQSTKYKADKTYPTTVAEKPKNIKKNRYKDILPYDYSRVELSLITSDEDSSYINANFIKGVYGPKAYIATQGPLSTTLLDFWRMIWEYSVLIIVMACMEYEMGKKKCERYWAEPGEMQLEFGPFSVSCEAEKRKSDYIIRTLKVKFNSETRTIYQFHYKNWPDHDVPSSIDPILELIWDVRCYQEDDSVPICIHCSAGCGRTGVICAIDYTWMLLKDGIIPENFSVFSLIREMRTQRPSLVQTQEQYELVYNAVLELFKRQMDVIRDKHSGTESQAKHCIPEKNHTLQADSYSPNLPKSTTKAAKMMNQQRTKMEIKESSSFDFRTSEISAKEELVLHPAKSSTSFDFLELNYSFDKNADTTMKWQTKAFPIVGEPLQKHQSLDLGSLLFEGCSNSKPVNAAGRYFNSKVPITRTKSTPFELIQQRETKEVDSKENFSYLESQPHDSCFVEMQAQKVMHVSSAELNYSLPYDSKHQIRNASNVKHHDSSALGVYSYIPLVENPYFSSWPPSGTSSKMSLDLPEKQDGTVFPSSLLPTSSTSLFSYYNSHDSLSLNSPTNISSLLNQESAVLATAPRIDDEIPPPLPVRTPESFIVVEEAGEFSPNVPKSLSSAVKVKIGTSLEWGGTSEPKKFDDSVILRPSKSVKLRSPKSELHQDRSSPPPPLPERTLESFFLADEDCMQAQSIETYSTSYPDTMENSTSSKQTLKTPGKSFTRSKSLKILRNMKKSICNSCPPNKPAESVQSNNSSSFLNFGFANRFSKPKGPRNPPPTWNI

[3] = tested on: pSrc416 in PTP1B−/− mouse embryo fibroblast cells; experiment: Src phosphorylation at Tyr416 in cells; type: cell-based; settings: treated for two hours, various concentrations
Procedure, shortened: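 PTP1B−/− mouse embryo fibroblasts at 80% confluence were exposed to test compound for two hours, then lysed and cleared at 15,000 rpm for 10 min. 30 μg total protein run on SDS-PAGE and blotted to PVDF. Probed with anti-pSrc416, anti-pSrc527 and anti-Src antibodies, HRP-conjugated secondaries.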

With `CCc1ccc(C(=O)NCCCC[C@H](NC(=O)[C@H](Cc2ccc(C(F)(F)P(=O)(O)O)cc2)NC(=O)[C@H](Cc2ccccc2)NC(=O)CO[C@H]2C[C@@H](C)CC[C@@H]2C(C)C)C(N)=O)cc1` [Compound 8] the Ki [1] was greater than 1 µM, the Ki [2] was greater than 1 µM and the “effect on pSrc416 phosphorylation” value [3] was “dose-dependent increase”.
